Activity calls are given as the source filed them. The calls are words filed in the database; no cut-off is given here.
What was measured:
Prothrombin [1] = biological target: T1, Prothrombin (Bos taurus, UniProt P00735); test: Inhibition of amidase activity of bovine thrombin using BANA as substrate after 15 to 40 mins
Glandular kallikrein [2] = biological target: T2, Glandular kallikrein (Sus scrofa, UniProt P00752); test: Inhibition of porcine pancreatic kallikrein using BANA as substrate after 15 to 180 mins
T2 sequence (P00752 whole entry): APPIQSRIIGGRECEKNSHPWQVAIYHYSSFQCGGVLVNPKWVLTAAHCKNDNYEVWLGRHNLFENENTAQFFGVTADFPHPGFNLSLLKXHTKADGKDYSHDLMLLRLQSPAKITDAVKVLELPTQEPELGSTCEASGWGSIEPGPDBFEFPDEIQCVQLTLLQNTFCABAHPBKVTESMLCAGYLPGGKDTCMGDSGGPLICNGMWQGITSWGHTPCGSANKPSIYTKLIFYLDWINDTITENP
Method in brief: (§1)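 Porcine pancreatic kallikrein (635 Frey units/mg) amidase assay, pH 8.1, 37°, 15-180 min. […] Ki came from Dixon plots at two substrate concentrations. Means ± SD, n = 3.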

[3] = Inhibition of bovine trypsin using BANA as substrate after 15 to 30 mins; design: species or system Bos taurus
Cavia porcellus [4] = organism: Cavia porcellus; test: Inhibition of guinea pig complement-mediated immune lysis of sheep red blood cells at 10 uM after 12 mins
Method in brief: (§2)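 Inhibitor in Tris/Mg/Ca/NaCl/gelatin buffer was preincubated 15 min at 37° with guinea pig complement (1:100 of 200 CH50/ml). Sheep erythrocytes (10^9/ml) presensitized with rabbit hemolysin (1:800) were added, and tubes incubated 12 min at 37°. Cold citrate-saline stopped lysis. Hemoglobin at 524 nm was converted to % inhibition via a complement standard curve, corrected for inhibitor lysis, in duplicate.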

Cavia porcellus [5] = organism: Cavia porcellus; test: Inhibition of guinea pig complement-mediated immune lysis of sheep red blood cells at 30 uM after 12 mins; method in brief: as §2
Plasma [6] = test: Anticoagulant activity in human plasma assessed as partial thromboplastin time at 5 uM (reference value: 59 +/- 2.6 secs); assay type: functional
Cavia porcellus [7] = organism: Cavia porcellus; test: Inhibition of guinea pig complement-mediated immune lysis of sheep red blood cells at 0.1 mM after 12 mins; method in brief: as §2
Plasma [8] = test: Anticoagulant activity in human plasma assessed as partial thromboplastin time at 10 uM (reference value: 59 +/- 2.6 secs); assay type: functional
Prothrombin (Bos taurus) = Prothrombin (Bos taurus) (UniProt P00735); test: Inhibition of bovine thrombin-mediated blood clotting formation in presence of human fibrinogen
Plasma [9] = test: Anticoagulant activity in human plasma assessed as partial thromboplastin time at 0.1 mM (reference value: 59 +/- 2.6 secs); assay type: functional
Glandular kallikrein [10] = biological target: T2, Glandular kallikrein; test: Inhibition of porcine pancreatic kallikrein using BPPANA as substrate after 15 to 180 mins; method in brief: as §1
Rattus norvegicus = test: Anticoagulant activity in Wistar rat plasma assessed as activation of partial thromboplastin time at 1.9 mg/kg, iv; assay type: functional, organism-based; design: dose 1.9 mg/kg
Method in brief: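 Female Wistar rats (about 300 g), anesthetized with sodium pentobarbital 25 mg/kg sc, received inhibitor at 1.9 mg/kg iv. Post-injection plasma was separated by centrifugation. 0.1 ml was mixed with Celite suspension, saline and partial thromboplastin, agitated 3 min at 37°, recalcified with 0.02 M CaCl2, and activated PTT clotting time recorded.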

Prothrombin [11] = biological target: T1, Prothrombin; test: Inhibition of amidase activity of bovine thrombin using BPVANA as substrate after 15 to 40 mins

| SMILES | Ki (Prothrombin [1]) | Ki (Glandular kallikrein [2]) | Ki [3] | inhibition (Cavia porcellus [4]) | inhibition (Cavia porcellus [5]) | APTT (Plasma [6]) | inhibition (Cavia porcellus [7]) | APTT (Plasma [8]) | IC50 (Prothrombin (Bos taurus)) | APTT (Plasma [9]) | Ki (Glandular kallikrein [10]) | Activity (Rattus norvegicus) | Ki (Prothrombin [11]) |
| --- | --- | --- | --- | --- | --- | --- | --- | --- | --- | --- | --- | --- | --- |
| N=C(N)c1ccc(COc2ccc3cc(OCc4ccc(C(=N)N)cc4)ccc3c2)cc1 | 6 µM | 9.7 µM | 3.2 µM | – | – | – | – | – | – | – | – | – | – |
| Cl.N=C(N)c1ccc(COc2ccc3ccc(OCc4ccc(C(=N)N)cc4)cc3c2)cc1 | 4.9 µM | 2.8 µM | 1.8 µM | 12.8% | 37.4% | 63 s | > 50% | 66 s | 20 µM | – | – | – | – |
| Cl.N=C(N)c1ccc(OCc2cccc(COc3ccc(C(=N)N)cc3I)c2)c(I)c1 | 1.2 µM | – | 0.67 µM | 0% | 32.6% | 64 s | > 50% | 70 s | – | 369 s | 0.031 µM | – | – |
| N=C(N)c1ccc(OCCCOc2ccc(C(=N)N)cc2Br)c(Br)c1 | – | – | – | 6.3% | 26.9% | – | 19.1% | – | – | – | – | – | – |
| Cl.N=C(N)c1ccc(OCc2c(Cl)c(Cl)c(Cl)c(COc3ccc(C(=N)N)cc3)c2Cl)cc1 | 1.5 µM | 5.2 µM | 1.3 µM | 5.9% | > 50% | 62 s | > 50% | 76 s | 8 µM | – | – | – | – |
| Cl.N=C(N)c1ccc(OCc2ccc(COc3ccc(C(=N)N)cc3)cc2)cc1 | 3.4 µM | 11.4 µM | 1.3 µM | 0% | 0% | 147 s | 25.9% | 176 s | 17 µM | 725 s | – | inactive | – |
| Cl.N=C(N)c1cccc(COc2ccc3cc(OCc4cccc(C(=N)N)c4)ccc3c2)c1 | 2.4 µM | 5.5 µM | 3.2 µM | 11% | > 50% | 61 s | > 50% | 72 s | 30 µM | 277 s | – | – | – |
| N=C(N)c1ccc(OCCCCCOc2ccc(C(=N)N)cc2Br)c(Br)c1 | – | – | – | 20.8% | 28.5% | – | > 50% | – | – | – | – | – | – |
| Cl.N=C(N)c1cccc(OCc2ccc(COc3cccc(C(=N)N)c3)cc2)c1 | 5 µM | 5.8 µM | 6.1 µM | 5.6% | 14% | 80 s | 19.1% | 122 s | 13 µM | 391 s | – | – | – |
| Cl.N=C(N)c1cccc(OCc2cccc(-c3cccc(COc4cccc(C(=N)N)c4)c3)c2)c1 | 1.67 µM | 1.76 µM | 4.01 µM | – | – | 73 s | – | 93 s | 4 µM | – | – | – | – |
| Cl.N=C(N)c1ccc(OCc2ccc(COc3ccc(C(=N)N)cc3Br)cc2)c(Br)c1 | – | 0.71 µM | 1.1 µM | – | – | 96 s | – | 110 s | – | 258 s | – | – | 0.16 µM |
| N=C(N)c1cccc(OCc2ccc3cc(COc4cccc(C(=N)N)c4)ccc3c2)c1 | 5.1 µM | 5.5 µM | 5.9 µM | 36.6% | 47% | – | – | – | 72 µM | – | – | – | – |
| Cl.N=C(N)c1ccc(OCc2cc(COc3ccc(C(=N)N)cc3)c3ccccc3c2)cc1 | 5.2 µM | 1.04 µM | 1.8 µM | 5.6% | 15.3% | 62 s | > 50% | 67 s | 15 µM | 147 s | – | – | – |
| N=C(N)c1ccc(OCc2c(Cl)c(Cl)c(COc3ccc(C(=N)N)cc3)c(Cl)c2Cl)cc1 | 6.7 µM | 3.4 µM | 1.2 µM | 0% | > 50% | – | – | – | – | – | – | – | – |
| Cl.N=C(N)c1ccc(OCc2cccc(-c3cccc(COc4ccc(C(=N)N)cc4)c3)c2)cc1 | – | 1.6 µM | 1.4 µM | – | – | 72 s | – | 83 s | 0.73 µM | 412 s | – | – | 0.57 µM |
| Cl.N=C(N)c1cccc(OCc2cccc(COc3cccc(C(=N)N)c3)c2)c1 | 4.6 µM | 3.4 µM | 3.2 µM | 0% | 13.7% | 92 s | 34% | 112 s | 6.5 µM | 714 s | – | – | – |
| Cl.N=C(N)c1ccc(OCc2ccc(COc3ccc(C(=N)N)cc3)c3ccccc23)cc1 | 6.6 µM | 2.5 µM | 1.9 µM | 2.9% | 10.8% | 64 s | – | 71 s | – | 203 s | – | – | – |
| CC[n+]1c(-c2ccccc2)c2cc(NN=Nc3cccc(C(=N)N)c3)ccc2c2ccc(NN=Nc3cccc(C(=N)N)c3)cc21 | – | – | – | 50% | > 50% | – | > 50% | – | – | – | – | – | – |
| Cl.N=C(N)c1ccc(OCc2cccc(-c3cccc(COc4ccc(C(=N)N)cc4Br)c3)c2)c(Br)c1 | – | 2.2 µM | 0.25 µM | – | – | 62 s | – | – | 10 µM | – | – | – | 0.27 µM |
| Cl.N=C(N)c1ccc(OCc2ccc(COc3ccc(C(=N)N)cc3I)cc2)c(I)c1 | – | – | 2.3 µM | 0% | 29.8% | 80 s | – | 92 s | 1 µM | – | 0.61 µM | – | 0.11 µM |
| Cl.N=C(N)c1ccc(COc2cccc3c(OCc4ccc(C(=N)N)cc4)cccc23)cc1 | – | 8.6 µM | 2.8 µM | 0% | 0% | 60 s | 0% | 61 s | – | 141 s | – | – | – |
| Cl.N=C(N)c1ccc(OCc2cccc(COc3ccc(C(=N)N)cc3)c2)cc1 | 4.8 µM | 6.7 µM | 3.5 µM | 0% | 10.3% | 87 s | 24.9% | 117 s | 25 µM | – | – | – | – |
| N=C(N)c1ccc(OCCCCCOc2ccc(C(=N)N)cc2I)c(I)c1 | – | – | – | 26.9% | > 50% | – | – | – | – | – | – | – | – |
| Cl.N=C(N)c1cccc(COc2cccc3c(OCc4cccc(C(=N)N)c4)cccc23)c1 | – | 2.2 µM | 0.42 µM | 0% | 8.9% | 65 s | 39% | 75 s | – | – | – | – | – |

From ChEMBL document CHEMBL3271968, “Novel bis(benzamidino) compounds with an aromatic central link. Inhibitors of thrombin, pancreatic kallikrein, trypsin, and complement” (J Med Chem, 1976)
